Measured values reported in ChEMBL document CHEMBL1130341, “Novel indole-2-carboxamide and cycloalkeno[1,2-b]indole derivatives. Structure-activity relationships for high inhibition of human LDL peroxidation” (J Med Chem, 1997).

What was measured:
[1] = Activity ratio versus Probucol in lipid peroxidation; assay type: functional
Procedure, shortened: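 LDL isolated by ultracentrifugation from pooled plasma of healthy normolipidemic human donors. Compounds were added in DMSO just before copper-induced oxidation (3 h, 24 °C). Ten concentrations from 10^-7 to 10^-3 M were tested in duplicate. Read-out was TBARS inhibition (Yagi method), and IC50 came from linear regression. Activity was expressed as a ratio versus probucol to correct for LDL batch variation.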

[2] = Tested for inhibition of copper induced lipid peroxidation in human low density lipoproteins (LDL); assay type: functional
Procedure, shortened: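 LDL isolated by ultracentrifugation from pooled plasma of healthy normolipidemic human donors. Oxidation driven by copper for 3 h at 24 °C. Compounds in DMSO added just before oxidation, at 10 concentrations from 10^-7 to 10^-3 M, in duplicate. TBARS measured by the Yagi method. IC50 by linear regression; also given as an activity ratio versus probucol.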

[3] = system: Endothelial cell; test: Inhibitory concentration against 15-lipoxygenase, by inhibiting 15-HETE production by human umbilical vein endothelial cells (HUVEC) stimulated by calcium ionophore A 23187 at concentration of 10e-5 M.; assay type: cell-based
Procedure, shortened: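 HUVEC (isolated) preincubated 15 min at 37 °C with compound at 10^-5 M in DMSO, in triplicate; stimulated with calcium ionophore A 23187 (5 × 10^-6 M in DMSO).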

[4] = species on record: Bos taurus; test: Inhibitory concentration against protection of bovine endothelial cells against cytotoxicity of oxidised LDL; assay type: functional; details: Endothelial cell
Procedure, shortened: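 Cells kept 48 h in the presence of oxidized LDL, washed twice with PBS. Viability read by MTT (250 µg mL^-1 in phenol red-free RPMI, 2 h, 37 °C), solubilized in DMSO, OD 540 nm, expressed as % of cells grown without oxidized LDL. Six concentrations, five assays each; IC50 by linear regression.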

[5] = species on record: Rattus norvegicus; test: Inhibitory concentration against KCL-induced rat thoracic contraction; assay type: functional
Procedure, shortened: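 Isolated rat aorta contracted with hyperpotassic solution (KCl 60 mM). Inhibition of contraction measured at eight concentrations, 10^-8 to 3 × 10^-5 M, each in duplicate, on two separate preparations. IC50 obtained from the concentration-response curve by linear regression. Flunarizine as reference.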

Question: For `CCCCN(C(=O)c1cc2cc(O)ccc2n1C)c1ccccc1`, which Ratio [1] is on record?
Answer: 3

Question: And the IC50 [2]?
Answer: 1 µM

Question: For `Cn1c2c(c3cc(O)ccc31)CCCCCC2`, which Ratio [1] is on record?
Answer: 10

Question: What about the IC50 [2] of the same compound?
Answer: 0.1 µM

Question: Which IC50 [2] does the source give for `CC(C)(Sc1cc(C(C)(C)C)c(O)c(C(C)(C)C)c1)Sc1cc(C(C)(C)C)c(O)c(C(C)(C)C)c1` [PROBUCOL] here?
Answer: 5 µM

Question: With `Oc1ccc2[nH]c3c(c2c1)CCCCCC3` as the compound, how does the Ratio [1] read?
Answer: 2

Question: And the IC50 [2]?
Answer: 0.5 µM

Question: With `Cn1c2c(c3cc(O)ccc31)CCCCC2` as the compound, how does the IC50 [2] read?
Answer: 0.1 µM

Question: And the inhibition [3]?
Answer: 62%

Question: With `Cn1c(C(=O)Nc2cccc(Cl)c2)cc2cc(O)ccc21` as the compound, how does the Ratio [1] read?
Answer: 0.8

Question: What about the IC50 [2] of the same compound?
Answer: 1 µM

Question: For `COc1ccc2c(c1)cc(C(=O)N(C)c1ccccc1)n2C`, which Ratio [1] is on record?
Answer: 0.02

Question: What about the IC50 [2] of the same compound?
Answer: 90 µM

Question: Which results are given for `COc1ccc2[nH]c(C(=O)N(C)c3ccccc3)cc2c1`?
Answer: Ratio [1]: < 0.001; IC50 [2]: > 1000 µM

Question: For `CN(C(=O)c1cc2cc(O)ccc2n1C)c1cccc(C(F)(F)F)c1`, which Ratio [1] is on record?
Answer: 0.5

Question: What about the IC50 [2] of the same compound?
Answer: 1 µM

Question: With `COc1ccc2[nH]c3c(c2c1)CCCC3` as the compound, how does the Ratio [1] read?
Answer: 3

Question: What about the IC50 [2] of the same compound?
Answer: 1 µM

Question: For `CCCCCCN(C(=O)c1cc2cc(O)ccc2[nH]1)c1ccccc1`, which Ratio [1] is on record?
Answer: 10

Question: And the IC50 [2]?
Answer: 0.1 µM

Question: Which IC50 [4] does the source give for `Cn1c(C(=O)N2CCN(C(c3ccc(F)cc3)c3ccc(F)cc3)CC2)cc2cc(O)ccc21` here?
Answer: 0.14 µM

Question: What about the IC50 [5] of the same compound?
Answer: 1.5 µM

Question: What about the Ratio [1] of the same compound?
Answer: 5

Question: What about the IC50 [2] of the same compound?
Answer: 0.6 µM

Question: What does the source list for `CN(C(=O)c1cc2cc(O)ccc2n1C)c1ccccc1`?
Answer: Ratio [1]: 10; IC50 [2]: 0.2 µM

Question: What does the source list for `COc1cc(NC(=O)c2cc3cc(O)ccc3[nH]2)cc(OC)c1OC`?
Answer: Ratio [1]: 3.8; IC50 [2]: 0.8 µM

Question: For `COc1cccc(N(C)C(=O)c2cc3cc(OC)ccc3n2C)c1`, which Ratio [1] is on record?
Answer: 0.01

Question: And the IC50 [2]?
Answer: 200 µM

Question: Which Ratio [1] does the source give for `COc1ccc2[nH]c(C(=O)Nc3ccccc3)cc2c1` here?
Answer: 2.2

Question: And the IC50 [2]?
Answer: 0.9 µM

Question: Which Ratio [1] does the source give for `Cn1c(C(=O)Nc2ccccc2)cc2cc(O)ccc21` here?
Answer: 0.3

Question: And the IC50 [2]?
Answer: 0.9 µM

Question: Which results are given for `CCSc1ccc2c(c1)c1c(n2C)CCCC1`?
Answer: Ratio [1]: 0.1; IC50 [2]: 20 µM

Question: With `Cn1c2c(c3cc(O)ccc31)CCCC2` as the compound, how does the Ratio [1] read?
Answer: 3

Question: And the IC50 [2]?
Answer: 0.6 µM

Question: For `CCCCCCN(C(=O)c1cc2cc(O)ccc2n1C)c1ccccc1`, which Ratio [1] is on record?
Answer: 5

Question: And the IC50 [2]?
Answer: 0.2 µM

Question: With `CN(C(=O)c1cc2cc(O)ccc2n1C)c1cccc(Cl)c1` as the compound, how does the Ratio [1] read?
Answer: > 20

Question: And the IC50 [2]?
Answer: < 0.1 µM

Question: Which Ratio [1] does the source give for `COc1ccc(CN2CCN(C(=O)c3cc4cc(O)ccc4[nH]3)CC2)c(OC)c1OC` here?
Answer: 1

Question: And the IC50 [2]?
Answer: 5 µM

Question: For `CN(C(=O)c1cc2cc(O)ccc2[nH]1)c1ccccc1`, which Ratio [1] is on record?
Answer: 1

Question: What about the IC50 [2] of the same compound?
Answer: 1 µM

Question: What does the source list for `O=C(Nc1ccccc1)c1cc2cc(O)ccc2[nH]1`?
Answer: Ratio [1]: 3; IC50 [2]: 1 µM

Question: What does the source list for `CCCCCCCCN(C(=O)c1cc2cc(O)ccc2[nH]1)c1ccccc1`?
Answer: Ratio [1]: 0.3; IC50 [2]: 10 µM

Question: For `CN(C(=O)c1cc2cc(O)ccc2n1C)c1cccc(Br)c1`, which Ratio [1] is on record?
Answer: 2.5

Question: And the IC50 [2]?
Answer: 0.8 µM

Question: Which Ratio [1] does the source give for `CCCCCCCCN(C(=O)c1cc2cc(SCC)ccc2[nH]1)c1ccccc1` here?
Answer: 0.03

Question: What about the IC50 [2] of the same compound?
Answer: 100 µM
